Source: ChEMBL document CHEMBL4818993, “Installation of an aryl boronic acid function into the external section of N-aryl-oxazolidinones: Synthesis and antimicrobial evaluation” (2021)
Converted amounts (≈) assume the structure as drawn.

Tests used:
[1] = tested on: Enterococcus faecium; assay: Antibacterial activity against Enterococcus faecium 35667 assessed as inhibition of bacterial growth measured after 24 hrs; assay type: functional
[2] = tested on: Escherichia coli; assay: Antibacterial activity against Escherichia coli JW5503 delta tolC mutant assessed as inhibition of bacterial growth measured after 24 hrs; conditions: JW5503, 24 h
[3] = tested on: Enterococcus faecalis; assay: Antibacterial activity against Enterococcus faecalis 29212 assessed as inhibition of bacterial growth measured after 24 hrs; conditions: Enterococcus faecalis, 29212, 24 h
[4] = tested on: Staphylococcus aureus; assay: Antibacterial activity against Methicillin resistant Staphylococcus aureus 43300 assessed as inhibition of bacterial growth measured after 24 hrs; assay type: functional
[5] = tested on: Staphylococcus aureus; assay: Antibacterial activity against Staphylococcus aureus 29213 assessed as inhibition of bacterial growth measured after 24 hrs; assay type: functional
[6] = tested on: Enterococcus faecalis; assay: Antibacterial activity against vancomycin resistant Enterococcus faecalis 51575 assessed as inhibition of bacterial growth measured after 24 hrs; assay type: functional
[7] = Efflux ratio of MIC for Escherichia coli 25922 to MIC for Escherichia coli JW5503; assay type: functional
In short: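 Ratio of the MIC against wild-type E. coli ATCC 25922 to the MIC against the tolC deletion mutant JW5503. Both MICs were read after 24 h, n = 3. Not determined when the MIC was >50 μM for both strains.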

[8] = tested on: Enterococcus faecium; assay: Antibacterial activity against vancomycin resistant Enterococcus faecium 700221 assessed as inhibition of bacterial growth measured after 24 hrs; assay type: functional

For `CC(=O)NCC1CN(c2ccc(-c3ccc(COC(=O)c4ccc(B(O)O)c(Cl)c4)cc3)c(F)c2)C(=O)O1` (configuration not stated), the MIC [1] was 1.56 µM (≈ 0.844 µg/mL), the MIC [2] was 25 µM (≈ 13.5 µg/mL) and the MIC [3] was 1.56 µM (≈ 0.844 µg/mL). For the same compound, the MIC [4] was 1.56 µM (≈ 0.844 µg/mL), the MIC [5] was 1.56 µM (≈ 0.844 µg/mL) and the MIC [6] was 1.56 µM (≈ 0.844 µg/mL). For the same compound, the Ratio [7] was greater than 2 and the MIC [8] was 1.56 µM (≈ 0.844 µg/mL).
With `CC(=O)NC[C@H]1CN(c2ccc(N3CCOCC3)c(F)c2)C(=O)O1` [LINEZOLID] the MIC [1] was 12.5 µM (≈ 4.22 µg/mL), the MIC [2] was 75 µM (≈ 25.3 µg/mL) and the MIC [3] was 6.25 µM (≈ 2.11 µg/mL). For the same compound, the MIC [4] was 6.25 µM (≈ 2.11 µg/mL), the MIC [5] was 6.25 µM (≈ 2.11 µg/mL) and the MIC [6] was 6.25 µM (≈ 2.11 µg/mL). It also gave a Ratio [7] greater than 1 and an MIC [8] of 6.25 µM (≈ 2.11 µg/mL).
`CC(=O)NC[C@H]1CN(c2ccc(-c3ccc(CO)cc3)c(F)c2)C(=O)O1` showed an MIC [1] of 0.78 µM (≈ 0.28 µg/mL), an MIC [2] of 1.56 µM (≈ 0.559 µg/mL) and an MIC [3] of 0.78 µM (≈ 0.28 µg/mL). For the same compound, the MIC [4] was 0.78 µM (≈ 0.28 µg/mL), the MIC [5] was 1.56 µM (≈ 0.559 µg/mL) and the MIC [6] was 0.78 µM (≈ 0.28 µg/mL). For the same compound, the Ratio [7] was greater than 32 and the MIC [8] was 0.78 µM (≈ 0.28 µg/mL).
`O=C(O)c1ccc(B(O)O)cc1` gave an MIC [1] greater than 50 µM, an MIC [2] greater than 50 µM and an MIC [3] greater than 50 µM. For the same compound, the MIC [4] was greater than 50 µM, the MIC [5] was greater than 50 µM and the MIC [6] was greater than 50 µM. The MIC [8] was greater than 50 µM.
`CC(=O)NC[C@H]1CN(c2ccc(-c3cccc(COC(=O)c4ccc(B(O)O)cc4)c3)c(F)c2)C(=O)O1` showed an MIC [1] of 0.78 µM (≈ 0.395 µg/mL), an MIC [2] of 3.13 µM (≈ 1.58 µg/mL) and an MIC [3] of 0.78 µM (≈ 0.395 µg/mL). For the same compound, the MIC [4] was 0.78 µM (≈ 0.395 µg/mL), the MIC [5] was 0.78 µM (≈ 0.395 µg/mL) and the MIC [6] was 0.39 µM (≈ 0.197 µg/mL). The Ratio [7] was greater than 16 and the MIC [8] was 0.78 µM (≈ 0.395 µg/mL).
Work on `CC(=O)NC[C@H]1CN(c2ccc(-c3ccc(CNC(=O)c4ccc(B(O)O)cc4)cc3)c(F)c2)C(=O)O1` yielded an MIC [1] of 0.39 µM (≈ 0.197 µg/mL), an MIC [2] of 0.78 µM (≈ 0.394 µg/mL) and an MIC [3] of 0.39 µM (≈ 0.197 µg/mL). For the same compound, the MIC [4] was 0.78 µM (≈ 0.394 µg/mL), the MIC [5] was 0.78 µM (≈ 0.394 µg/mL) and the MIC [6] was 0.39 µM (≈ 0.197 µg/mL). It also gave a Ratio [7] greater than 64 and an MIC [8] of 0.39 µM (≈ 0.197 µg/mL).
Work on `CC(=O)NC[C@H]1CN(c2ccc(-c3ccc(COC(=O)c4cccc(B(O)O)c4)cc3)c(F)c2)C(=O)O1` yielded an MIC [1] greater than 50 µM, an MIC [2] of 3.13 µM (≈ 1.58 µg/mL) and an MIC [3] greater than 50 µM. The MIC [4] was 0.78 µM (≈ 0.395 µg/mL), the MIC [5] was 1.56 µM (≈ 0.79 µg/mL) and the MIC [6] was 0.78 µM (≈ 0.395 µg/mL). It also gave a Ratio [7] greater than 16 and an MIC [8] greater than 50 µM.
In the case of `CC(=O)NC[C@H]1CN(c2ccc(-c3ccc(OC(=O)c4ccc(B(O)O)cc4)cc3)c(F)c2)C(=O)O1`, the MIC [1] is reported as greater than 50 µM, the MIC [2] is reported as greater than 50 µM and the MIC [3] is reported as greater than 50 µM. For the same compound, the MIC [4] was greater than 50 µM, the MIC [5] was greater than 50 µM and the MIC [6] was greater than 50 µM. For the same compound, the MIC [8] was greater than 50 µM.
Compound `CC(=O)NCC1CN(c2ccc(-c3ccc(COC(=O)c4ccccc4)cc3)c(F)c2)C(=O)O1` (configuration not stated) has an MIC [1] of 6.25 µM (≈ 2.89 µg/mL), an MIC [2] greater than 50 µM and an MIC [3] of 3.13 µM (≈ 1.45 µg/mL). The MIC [4] was 3.13 µM (≈ 1.45 µg/mL), the MIC [5] was 3.13 µM (≈ 1.45 µg/mL) and the MIC [6] was 3.13 µM (≈ 1.45 µg/mL). For the same compound, the MIC [8] was 3.13 µM (≈ 1.45 µg/mL).
For `CC(=O)NC[C@H]1CN(c2ccc(-c3ccc(COC(=O)c4ccc(B(O)O)cc4)cc3)c(F)c2)C(=O)O1`, the MIC [1] was 0.78 µM (≈ 0.395 µg/mL), the MIC [2] was 3.13 µM (≈ 1.58 µg/mL) and the MIC [3] was 0.78 µM (≈ 0.395 µg/mL). The MIC [4] was 0.78 µM (≈ 0.395 µg/mL), the MIC [5] was 0.78 µM (≈ 0.395 µg/mL) and the MIC [6] was 0.39 µM (≈ 0.197 µg/mL). It also gave a Ratio [7] greater than 16 and an MIC [8] of 0.39 µM (≈ 0.197 µg/mL).
